Values after ≈ are worked out from the molar mass of the structure shown. Active and inactive are the calls of the source. The rule behind the calls is not given here.
Experiments:
[1] = test system: Mycobacterium tuberculosis; assay: Antibacterial activity against Mycobacterium tuberculosis H37Rv under iron-deficient condition after 10 to 14 days by broth microdilution method; assay type: functional
Procedure, shortened: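 M. tuberculosis H37Rv broth microdilution in iron-deficient GAST (GAS medium without ferric ammonium citrate, pH 6.6). Compounds were added from DMSO stocks, with isoniazid as positive control and DMSO as negative control. Initial density was 10^4–10^5 cells/assay at 37 °C. Growth was read as OD620 at 10–14 days, when controls reached OD620 0.2–0.3. MIC was determined in triplicate.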

[2] = test system: Mycobacterium tuberculosis; assay: Antibacterial activity against Mycobacterium tuberculosis H37Rv at 50 uM under iron-replete condition after 10 to 14 days by broth microdilution method; assay type: functional, organism-based

| SMILES | MIC [1] [µM] | Activity [2] |
| --- | --- | --- |
| Nc1nc(-c2ccc3ccccc3c2)cc2c1nnn2[C@@H]1O[C@H](COS(=O)(=O)NC(=O)c2ccccc2O)[C@@H](O)[C@H]1O | 12.5 (≈ 7.41 µg/mL) | inactive |
| Nc1nc(-c2ccc(F)cc2)cc2c1nnn2[C@@H]1O[C@H](COS(=O)(=O)NC(=O)c2ccccc2O)[C@@H](O)[C@H]1O | 19 (≈ 10.6 µg/mL) | inactive |
| COc1ccc2cc(-c3cc4c(nnn4[C@@H]4O[C@H](COS(=O)(=O)NC(=O)c5ccccc5O)[C@@H](O)[C@H]4O)c(N)n3)ccc2c1 | 19 (≈ 11.8 µg/mL) | inactive |
| Cc1ccc(-c2cc3c(nnn3[C@@H]3O[C@H](COS(=O)(=O)NC(=O)c4ccccc4O)[C@@H](O)[C@H]3O)c(N)n2)cc1 | 25 (≈ 13.9 µg/mL) | inactive |
| Nc1nc(-c2ccccc2)cc2c1nnn2[C@@H]1O[C@H](COS(=O)(=O)NC(=O)c2ccccc2O)[C@@H](O)[C@H]1O | 25 (≈ 13.6 µg/mL) | inactive |
| Nc1nc(-c2ccc(C(F)(F)F)cc2)cc2c1nnn2[C@@H]1O[C@H](COS(=O)(=O)NC(=O)c2ccccc2O)[C@@H](O)[C@H]1O | > 50 | inactive |

— ChEMBL document CHEMBL3813633, “2-Aryl-8-aza-3-deazaadenosine analogues of 5'-O-[N-(salicyl)sulfamoyl]adenosine: Nucleoside antibiotics that block siderophore biosynthesis in Mycobacterium tuberculosis” (Bioorg Med Chem, 2016)
